# Data: ChEMBL document CHEMBL1142636 (2000)
# Assays:
# [1] = Growth inhibition of human MCF7/ADR-RES cells; format: functional; conditions: NCI/ADR-RES
# NCI-H522 = test: Growth inhibition of human NCI-H522 cells; format: functional
# HOP-92 = test: Growth inhibition of human HOP92 cells; format: functional
# UACC-257 = test: Growth inhibition of human UACC257 cells; format: functional
# Outline: (§1)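 Tested at the NCI in its human disease-oriented in vitro screen of 60 tumour cell lines, following the Monks et al. methods. Activity is expressed as GI50, given as log molar values.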
# M19-MEL = test: Growth inhibition of human M19-MEL cells; format: functional
# DU-145 = test: Growth inhibition of human DU145 cells; format: functional
# SF-539 = test: Growth inhibition of human SF539 cells; format: functional; outline: as §1
# U-251 = test: Growth inhibition of human U251 cells; format: functional; outline: as §1
# HOP-62 = test: Growth inhibition of human HOP62 cells; format: functional
# KM12 = test: Growth inhibition of human KM12 cells; format: functional
# RXF 393 = test: Growth inhibition of human […] cells; format: functional
# ACHN = test: Growth inhibition of human ACHN cells; format: functional
# SR = test: Growth inhibition of human SR cells; format: functional; outline: as §1
# SK-OV-3 = test: Growth inhibition of human SK-OV-3 cells; format: functional; outline: as §1
# SNB-75 = test: Growth inhibition of human SNB75 cells; format: functional; outline: as §1
# [2] = Growth inhibition of human OVACR4 cells; format: functional
# SK-MEL-5 = test: Growth inhibition of human SK-MEL-5 cells; format: functional; outline: as §1
# HT-29 = test: Growth inhibition of human HT29 cells; format: functional
# T47D = test: Growth inhibition of human T47D cells; format: functional; outline: as §1
# MDA-MB-231 = test: Growth inhibition of human MDA-MB-231 cells; format: functional
# SW-620 = test: Growth inhibition of human SW620 cells; format: functional; outline: as §1
# UACC-62 = test: Growth inhibition of human UACC62 cells; format: functional; outline: as §1
# DMS-273 = test: Growth inhibition of human DMS273 cells; format: functional
# MOLT-4 = test: Growth inhibition of human MOLT4 cells; format: functional
# K562 = test: Growth inhibition of human K562 cells; format: functional
# 786-0 = test: Growth inhibition of human 786-0 cells; format: functional
# Malme-3M = test: Growth inhibition of human MALME-3M cells; format: functional
# HCT-15 = test: Growth inhibition of human HCT15 cells; format: functional
# NCI-H23 = test: Growth inhibition of human NCI-H23 cells; format: functional
# [3] = Growth inhibition of human OVACR8 cells; format: functional
# [4] = Growth inhibition of human DMS144 cells; format: functional
# SK-MEL-2 = test: Growth inhibition of human SK-MEL-2 cells; format: functional; outline: as §1
# MDA-N = test: Growth inhibition of human MDA-N cells; format: functional
# M14 = test: Growth inhibition of human M14 cells; format: functional
# DLD-1 = test: Growth inhibition of human DLD1 cells; format: functional
# [5] = Growth inhibition of human RPMI8266 cells; format: functional
# LOX IMVI = test: Growth inhibition of human LOX IMVI cells; format: functional
# NCI-H460 = test: Growth inhibition of human NCI-H460 cells; format: functional
# A549 = test: Growth inhibition of human A549 cells; format: functional
# COLO 205 = test: Growth inhibition of human COLO205 cells; format: functional
# SF-268 = test: Growth inhibition of human SF268 cells; format: functional; outline: as §1
# [6] = Growth inhibition of human HL60(TB) cells; format: functional, HL-60(TB); conditions: HL-60
# IGROV-1 = test: Growth inhibition of human IGROV1 cells; format: functional
# NCI-H226 = test: Growth inhibition of human NCI-H226 cells; format: functional
# MDA-MB-435 = test: Growth inhibition of human MDA-MB-435 cells; format: functional
# UO-31 = test: Growth inhibition of human UO31 cells; format: functional; outline: as §1
# HCC 2998 = test: Growth inhibition of human HCC2998 cells; format: functional
# SF-295 = test: Growth inhibition of human SF295 cells; format: functional; outline: as §1
# A498 = test: Growth inhibition of human A498 cells; format: functional
# SN12C = test: Growth inhibition of human SN12C cells; format: functional; outline: as §1
# MCF7 = test: Growth inhibition of human MCF7 cells; format: functional
# TK-10 = test: Growth inhibition of human TK10 cells; format: functional; outline: as §1
# [7] = Growth inhibition of human […] cells; format: functional
# SNB-19 = test: Growth inhibition of human SNB19 cells; format: functional; outline: as §1
# BT-549 = test: Growth inhibition of human BT549 cells; format: functional
# HCT-116 = test: Growth inhibition of human HCT116 cells; format: functional
# SK-MEL-28 = test: Growth inhibition of human SK-MEL-28 cells; format: functional; outline: as §1
# KM-20L2 = test: Growth inhibition of human KM20L2 cells; format: functional
# PC-3 = test: Growth inhibition of human PC3 cells; format: functional
# EKVX = test: Growth inhibition of human EKVX cells; format: functional
# [8] = Growth inhibition of human LXFL529 cells; format: functional; conditions: LXFL 529
# CAKI-1 = test: Growth inhibition of human CAKI1 cells; format: functional
# NCI-H322M = test: Growth inhibition of human NCI-H322M cells; format: functional
# CCRF-CEM = test: Growth inhibition of human CCRF-CEM cells; format: functional
# HOP-18 = test: Growth inhibition of human HOP18 cells; format: functional
# [9] = Growth inhibition of human OVACR5 cells; format: functional
# Hs-578T = test: Growth inhibition of human HS578T cells; format: functional
# XF498 = test: Growth inhibition of human XF498 cells; format: functional; outline: as §1
structure (smiles),measurement,setting,value
COc1cc(C(=O)O)cc2c1[nH]c1ccccc12 [MUKOEIC ACID],GI50,[1],25.1 µM
same,GI50,NCI-H522,25.1 µM
same,GI50,HOP-92,25.1 µM
same,GI50,UACC-257,25.1 µM
same,GI50,M19-MEL,25.1 µM
same,GI50,DU-145,25.1 µM
same,GI50,SF-539,25.1 µM
same,GI50,U-251,25.1 µM
same,GI50,HOP-62,25.1 µM
same,GI50,KM12,25.1 µM
same,GI50,RXF 393,25.1 µM
same,GI50,ACHN,25.1 µM
same,GI50,SR,25.1 µM
same,GI50,SK-OV-3,25.1 µM
same,GI50,SNB-75,25.1 µM
same,GI50,[2],25.1 µM
same,GI50,SK-MEL-5,25.1 µM
same,GI50,HT-29,25.1 µM
same,GI50,T47D,25.1 µM
same,GI50,MDA-MB-231,25.1 µM
same,GI50,SW-620,25.1 µM
same,GI50,UACC-62,25.1 µM
same,GI50,DMS-273,25.1 µM
same,GI50,MOLT-4,25.1 µM
same,GI50,K562,25.1 µM
same,GI50,786-0,25.1 µM
same,GI50,Malme-3M,25.1 µM
same,GI50,HCT-15,25.1 µM
same,GI50,NCI-H23,25.1 µM
same,GI50,[3],25.1 µM
same,GI50,[4],25.1 µM
same,GI50,SK-MEL-2,25.1 µM
same,GI50,MDA-N,25.1 µM
same,GI50,M14,25.1 µM
same,GI50,DLD-1,25.1 µM
same,GI50,[5],25.1 µM
same,GI50,LOX IMVI,25.1 µM
same,GI50,NCI-H460,25.1 µM
same,GI50,A549,25.1 µM
same,GI50,COLO 205,25.1 µM
same,GI50,SF-268,25.1 µM
same,GI50,[6],25.1 µM
same,GI50,IGROV-1,25.1 µM
same,GI50,NCI-H226,25.1 µM
same,GI50,MDA-MB-435,25.1 µM
same,GI50,UO-31,25.1 µM
same,GI50,HCC 2998,25.1 µM
same,GI50,SF-295,25.1 µM
same,GI50,A498,25.1 µM
same,GI50,SN12C,25.1 µM
same,GI50,MCF7,25.1 µM
same,GI50,TK-10,25.1 µM
same,GI50,[7],25.1 µM
same,GI50,SNB-19,25.1 µM
same,GI50,BT-549,25.1 µM
same,GI50,HCT-116,25.1 µM
same,GI50,SK-MEL-28,25.1 µM
same,GI50,KM-20L2,25.1 µM
same,GI50,PC-3,25.1 µM
same,GI50,EKVX,25.1 µM
same,GI50,[8],25.1 µM
same,GI50,CAKI-1,25.1 µM
same,GI50,NCI-H322M,25.1 µM
same,GI50,CCRF-CEM,25.1 µM
same,GI50,HOP-18,25.1 µM
same,GI50,[9],25.1 µM
same,GI50,Hs-578T,25.1 µM
C=C(C)C(O)CCC1(C)C=Cc2c(c(C)cc3c2[nH]c2ccccc23)O1 (stereo unspecified),GI50,[1],8.91 µM
same,GI50,NCI-H522,3.31 µM
same,GI50,HOP-92,10.2 µM
same,GI50,UACC-257,8.13 µM
same,GI50,DU-145,12.6 µM
same,GI50,SF-539,3.63 µM
same,GI50,U-251,5.37 µM
same,GI50,HOP-62,2.45 µM
same,GI50,KM12,2 µM
same,CC50,KM12; read-out: pLC50 (the source's name) (converted),9.33 µM
same,GI50,RXF 393,2.75 µM
same,GI50,ACHN,4.47 µM
same,GI50,SR,4.47 µM
same,GI50,SK-OV-3,11 µM
same,GI50,SNB-75,3.31 µM
same,GI50,[2],16.6 µM
same,GI50,SK-MEL-5,10 µM
same,GI50,HT-29,1.7 µM
same,LC50,HT-29,6.17 µM
same,GI50,T47D,7.76 µM
same,GI50,MDA-MB-231,3.47 µM
same,GI50,SW-620,5.13 µM
same,GI50,MOLT-4,3.47 µM
same,GI50,K562,2.75 µM
same,GI50,786-0,3.89 µM
same,GI50,Malme-3M,11.2 µM
same,GI50,HCT-15,1.95 µM
same,GI50,NCI-H23,10.7 µM
same,GI50,[3],10.7 µM
same,GI50,SK-MEL-2,2.09 µM
same,GI50,MDA-N,3.55 µM
same,GI50,M14,6.61 µM
same,GI50,[5],2.95 µM
same,GI50,LOX IMVI,3.09 µM
same,GI50,NCI-H460,2.34 µM
same,GI50,A549,5.01 µM
same,GI50,COLO 205,2.45 µM
same,GI50,SF-268,5.62 µM
same,GI50,[6],4.27 µM
same,GI50,IGROV-1,8.32 µM
same,GI50,NCI-H226,6.31 µM
same,GI50,MDA-MB-435,8.32 µM
same,GI50,UO-31,12 µM
same,GI50,HCC 2998,2.19 µM
same,GI50,SF-295,4.37 µM
same,GI50,A498,13.5 µM
same,GI50,SN12C,9.55 µM
same,GI50,MCF7,12.3 µM
same,GI50,TK-10,14.1 µM
same,GI50,[7],10.2 µM
same,GI50,SNB-19,11.5 µM
same,GI50,BT-549,12.9 µM
same,GI50,HCT-116,9.77 µM
same,GI50,PC-3,6.61 µM
same,GI50,NCI-H322M,7.94 µM
same,GI50,CCRF-CEM,4.17 µM
same,GI50,[9],2.09 µM
same,GI50,Hs-578T,3.16 µM
COc1cc(C)cc2c1[nH]c1ccccc12 [MURRAYAFOLINE A],GI50,NCI-H522,4.27 µM
same,GI50,XF498,22.4 µM
same,GI50,HOP-92,23.4 µM
same,GI50,M19-MEL,18.2 µM
same,GI50,SF-539,6.03 µM
same,GI50,U-251,10.5 µM
same,GI50,HOP-62,6.31 µM
same,GI50,KM12,8.13 µM
same,GI50,RXF 393,9.33 µM
same,GI50,ACHN,23.4 µM
same,GI50,SR,10.2 µM
same,GI50,SK-OV-3,20.9 µM
same,GI50,SNB-75,25.1 µM
same,GI50,[2],25.1 µM
same,GI50,SK-MEL-5,9.12 µM
same,GI50,HT-29,7.76 µM
same,GI50,SW-620,8.32 µM
same,GI50,UACC-62,15.1 µM
same,GI50,DMS-273,7.76 µM
same,GI50,K562,25.1 µM
same,GI50,786-0,9.33 µM
same,GI50,Malme-3M,8.13 µM
same,GI50,HCT-15,7.41 µM
same,GI50,[3],7.41 µM
same,GI50,[4],9.55 µM
same,GI50,SK-MEL-2,7.41 µM
same,GI50,M14,7.24 µM
same,GI50,DLD-1,10.5 µM
same,GI50,[5],8.71 µM
same,GI50,LOX IMVI,12.6 µM
same,GI50,NCI-H460,7.76 µM
same,GI50,A549,1.15 µM
same,GI50,COLO 205,12.3 µM
same,GI50,SF-268,14.5 µM
same,GI50,[6],6.92 µM
same,GI50,IGROV-1,14.8 µM
same,GI50,NCI-H226,8.51 µM
same,GI50,UO-31,15.1 µM
same,GI50,HCC 2998,14.8 µM
same,GI50,SN12C,14.1 µM
same,GI50,TK-10,25.1 µM
same,GI50,[7],8.91 µM
same,GI50,SNB-19,25.1 µM
same,GI50,HCT-116,11.5 µM
same,GI50,SK-MEL-28,16.2 µM
same,GI50,KM-20L2,7.59 µM
same,GI50,[8],18.2 µM
same,GI50,NCI-H322M,12.9 µM
same,GI50,CCRF-CEM,15.5 µM
same,GI50,HOP-18,0.288 µM
same,GI50,[9],24.5 µM
